Data on four compounds can be found in PMC3942533 (Journal of medicinal chemistry, 2013).

Where a name gives a salt, the structure may show the parent alone. Read-outs that look alike come from different tables or passages of the source.

In data set [1] the test system is guinea pig ileum/longitudinal muscle myenteric plexus (μ). Description: GPI isolated tissue bioassay. The class given is biochemical. The following applies: for IC50: read-out: GPI (μ) IC50, 50% inhibition of muscle contraction, n = 4, ±SEM.
The nature of data set [2]: Enzymatic stability in human plasma. It is filed as in vitro ADME. The conditions noted are these: 37 °C, compared with Biphalin. Summed up:
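Test compound incubated in human plasma at 37 °C, with stability followed as a curve over time. Three independent experiments (n = 3), reported as mean ± SEM. Groups compared by two-way ANOVA with Bonferroni post hoc comparisons.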

In data set [3] the test system is mouse vas deferens (δ). Description: MVD isolated tissue bioassay. The class given is biochemical. The conditions noted are these: read-out: MVD (δ) IC50; 50% inhibition of muscle contraction, n = 4, ±SEM.
In the next data set the test system is mouse hot plate. Description: Hot plate antinociception test. The class given is in vivo. The conditions noted are these: mice, icv 0.6 nmol, 30 and 45 min after administration. Summed up: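 Mice received the test compound locally (icv, 0.6 nmol) or systemically (iv, 3000 nmol) and were assessed on the hot plate, with morphine as a reference. Antinociception expressed as % MPE over time and reported as mean ± SEM. Compared with vehicle-treated animals by two-way ANOVA and Bonferroni post hoc tests; significance P < 0.05.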

Data set [4] deals with mouse vas deferens (δ). The conditions noted are these: read-out: MVD (δ) IC50; ±SEM; ref [1b] and [13]; cited from earlier work.
Data set [5] has as its system guinea pig ileum/longitudinal muscle myenteric plexus (μ). The conditions noted are these: read-out: GPI (μ) IC50; ±SEM; ref [1b] and [13]; cited from earlier work.

As for `C[C@@H](NC(=O)[C@@H](N)Cc1ccc(O)cc1)C(=O)NCC(=O)N[C@H](CC(=O)NNC(=O)C[C@H](Cc1ccccc1)NC(=O)CNC(=O)[C@@H](C)NC(=O)[C@@H](N)Cc1ccc(O)cc1)Cc1ccccc1` [Compound 1, 2 TFA·(Tyr-D-Ala-Gly-hβ^3Phe-NH)2], the IC50 (usually the point on the concentration scale where inhibition reaches its midpoint) in data set [1] was found to be 50 ± 6.5 nM; in the data set on mouse vas deferens (δ) [3], 33 ± 9.4 nM. In addition, in data set [2], the “enzymatic stability, remaining parent compound versus time” value is recorded as “increased stability”. Besides, the “MPE (antinociceptive effect)” value in the data set with mouse hot plate came out at 100%.

In the case of `C[C@@H](NC(=O)[C@@H](N)Cc1ccc(O)cc1)C(=O)NCCC(=O)N[C@@H](Cc1ccccc1)C(=O)NNC(=O)[C@H](Cc1ccccc1)NC(=O)CCNC(=O)[C@@H](C)NC(=O)[C@@H](N)Cc1ccc(O)cc1` [Compound 2, 2 TFA·(Tyr-D-Ala-βAla-Phe-NH)2], the “GPI (μ) inhibition at fixed concentration” value in data set [1] (at 1 μM) was 9.2% at 1 μM. For the same compound, in data set [1] (ratio), the “IC50 (GPI)/IC50 (MVD)” value was over 0.75. In the data set on mouse vas deferens (δ) [3], the half-inhibitory concentration (IC50) was 1300 ± 221 nM.

Take `C[C@@H](NC(=O)C[C@@H](N)Cc1ccc(O)cc1)C(=O)NCC(=O)N[C@@H](Cc1ccccc1)C(=O)NNC(=O)[C@H](Cc1ccccc1)NC(=O)CNC(=O)[C@@H](C)NC(=O)C[C@@H](N)Cc1ccc(O)cc1` [Compound 4, 2 TFA·(hβ^3Tyr-D-Ala-Gly-Phe-NH)2]: the IC50 amounted to 670 ± 139 nM in data set [1] and 710 ± 97 nM with mouse vas deferens (δ) [3].

Turning to Biphalin [Bph], the IC50 was 2.7 ± 1.5 nM in the data set on mouse vas deferens (δ) [4] and 8.8 ± 0.3 nM in data set [5].
